Reference: ChEMBL document CHEMBL2331168, “Anticonvulsant evaluation of aminoalkanol derivatives of 2- and 4-methylxanthone” (Bioorg Med Chem, 2013)
Active and inactive are the calls of the source.

Experiments:
Rattus norvegicus [1] = experiment: Neurotoxicity in Sprague-Dawley rat assessed as minimal motor impairment at 30 mg/kg, po after 2 hrs by rotorod test; details: in vivo
Mus musculus [2] = experiment: Neurotoxicity in albino mouse assessed as minimal motor impairment at 100 mg/kg, ip after 4 hrs by rotorod test; format: toxicity, organism-based; parameters: dose 100 mg/kg, route intraperitoneal; details: in vivo
Summary of the method: (§1)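 Male albino mice (Carworth Farms No. 1) were dosed ip with suspensions in 0.5% methylcellulose and put on a 1 in. knurled rod rotating at 6 rpm at set times after dosing. Neurotoxicity meant failure to stay on the rod for at least 1 min in each of three trials. Scored as impaired/tested.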

Mus musculus [3] = experiment: Neurotoxicity in albino mouse assessed as minimal motor impairment at 30 mg/kg, ip after 4 hrs by rotorod test; format: toxicity, organism-based; parameters: dose 30 mg/kg, route intraperitoneal; details: in vivo
Summary of the method: as §1

Mus musculus [4] = experiment: Anticonvulsant activity in albino mouse assessed as protection against subcutaneous pentetrazole-induced seizures at 30 mg/kg, ip after 0.5 hrs; format: functional, organism-based; parameters: dose 30 mg/kg
Summary of the method: (§2)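 Male albino mice (Carworth Farms No. 1) received compound ip in 0.5% methylcellulose, then pentetrazole 85 mg/kg sc in 0.9% NaCl at 0.5 or 4 h. Mice were watched for at least 30 min. Protection meant no threshold seizure, defined as a single clonic spasm lasting at least 5 s. Scored as protected/tested.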

Rattus norvegicus [5] = experiment: Neurotoxicity in Sprague-Dawley rat assessed as minimal motor impairment at 30 mg/kg, po after 4 hrs by rotorod test; details: in vivo
Mus musculus [6] = experiment: Neurotoxicity in albino mouse assessed as minimal motor impairment at 30 mg/kg, ip after 0.5 hrs by rotorod test; format: toxicity, organism-based; parameters: dose 30 mg/kg, route intraperitoneal; details: in vivo
Summary of the method: as §1

Mus musculus [7] = species: Mus musculus; experiment: Protective index, ratio TD50 for albino mouse to ED50 for albino mouse by maximal electroshock-induced seizure test after 0.5 hrs; format: functional
Summary of the method: (§3)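 Protective index was calculated as mouse ip TD50 (rotorod) divided by mouse ip MES ED50, both obtained by quantitative dose-response testing at the stated post-dose time.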

Mus musculus [8] = experiment: Anticonvulsant activity in albino mouse assessed as protection against maximal electroshock-induced seizures at 30 mg/kg, ip after 0.5 hrs; format: functional, organism-based; parameters: dose 30 mg/kg
Summary of the method: (§4)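 Male albino mice (Carworth Farms No. 1) were given the compound ip as a suspension in 0.5% methylcellulose at 3–300 mg/kg. MES testing was at 0.5 and 4 h, sometimes also at 0.25 and 1 h. Current was 60 Hz, 50 mA, 0.2 s via corneal electrodes, with saline eye drops. Protection meant no hindlimb tonic extension, scored as protected/tested.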

Mus musculus [9] = experiment: Anticonvulsant activity in albino mouse assessed as protection against maximal electroshock-induced seizures at 300 mg/kg, ip after 4 hrs; format: functional, organism-based; parameters: dose 300 mg/kg
Summary of the method: as §4

Mus musculus [10] = experiment: Anticonvulsant activity in albino mouse assessed as protection against subcutaneous pentetrazole-induced seizures at 300 mg/kg, ip after 4 hrs; format: functional, organism-based; parameters: dose 300 mg/kg
Summary of the method: as §2

[11] = Neurotoxicity in ip dosed albino mouse assessed as minimal motor impairment after 1 hr by rotorod test; format: toxicity, organism-based; details: in vivo
Summary of the method: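 TD50, with 95% confidence intervals, was the ip dose causing neurotoxicity in 50% of male albino mice. Deficit was judged on the rotorod: a 1 in. knurled rod at 6 rpm, where failure to hold on for 1 min in each of three trials counted as deficit. Read at the stated time after dosing.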

Rattus norvegicus [12] = experiment: Anticonvulsant activity in Sprague-Dawley rat assessed as protection against maximal electroshock-induced seizures at 30 mg/kg, po after 1 hr; format: functional, organism-based; parameters: dose 30 mg/kg
Summary of the method: (§5)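 Male Sprague-Dawley rats dosed orally at 30 mg/kg and tested at 0.25, 0.5, 1, 2 and 4 h. Seizures were induced by 60 Hz alternating current at 150 mA for 0.2 s through corneal electrodes, after a drop of 0.9% NaCl in each eye. Protection meant abolition of hindlimb tonic extension. Reported as protected/tested, usually 4 rats per time point.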

Mus musculus [13] = experiment: Anticonvulsant activity in albino mouse assessed as protection against subcutaneous pentetrazole-induced seizures at 300 mg/kg, ip after 0.5 hrs; format: functional, organism-based; parameters: dose 300 mg/kg
Summary of the method: as §2

Mus musculus [14] = experiment: Anticonvulsant activity in albino mouse assessed as protection against maximal electroshock-induced seizures at 100 mg/kg, ip after 0.5 hrs; format: functional, organism-based; parameters: dose 100 mg/kg
Summary of the method: as §4

Mus musculus [15] = experiment: Anticonvulsant activity in ip dosed albino mouse assessed as protection against subcutaneous pentetrazole-induced seizures after 0.5 hrs; format: functional
Rattus norvegicus [16] = experiment: Neurotoxicity in Sprague-Dawley rat assessed as minimal motor impairment at 30 mg/kg, po after 0.25 hrs by rotorod test; details: in vivo
Mus musculus [17] = experiment: Anticonvulsant activity in albino mouse assessed as protection against maximal electroshock-induced seizures at 100 mg/kg, ip after 4 hrs; format: functional, organism-based; parameters: dose 100 mg/kg
Summary of the method: as §4

Rattus norvegicus [18] = experiment: Neurotoxicity in Sprague-Dawley rat assessed as minimal motor impairment at 30 mg/kg, po after 1 hr by rotorod test; details: in vivo
Mus musculus [19] = experiment: Anticonvulsant activity in albino mouse assessed as protection against subcutaneous pentetrazole-induced seizures at 30 mg/kg, ip after 4 hrs; format: functional, organism-based; parameters: dose 30 mg/kg
Summary of the method: as §2

Mus musculus [20] = experiment: Anticonvulsant activity in ip dosed albino mouse assessed as protection against maximal electroshock-induced seizures after 0.5 hrs; format: functional
Summary of the method: (§6)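 ED50, with 95% confidence intervals, was the ip dose protecting 50% of mice in the MES test. It was measured at the stated post-dose time in male albino mice given suspensions in 0.5% methylcellulose. MES used 60 Hz, 50 mA, 0.2 s corneal stimulation, and the endpoint was abolition of hindlimb tonic extension.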

Mus musculus [21] = experiment: Protective index, ratio TD50 for albino mouse to ED50 for albino mouse by subcutaneous pentetrazole-induced seizure test after 0.5 hrs; format: functional
Mus musculus [22] = experiment: Anticonvulsant activity in albino mouse assessed as protection against maximal electroshock-induced seizures at 300 mg/kg, ip after 0.5 hrs; format: functional, organism-based; parameters: dose 300 mg/kg
Summary of the method: as §4

Mus musculus [23] = experiment: Anticonvulsant activity in albino mouse assessed as protection against subcutaneous pentetrazole-induced seizures at 100 mg/kg, ip after 0.5 hrs; format: functional, organism-based; parameters: dose 100 mg/kg
Summary of the method: as §2

Mus musculus [24] = experiment: Anticonvulsant activity in albino mouse assessed as protection against maximal electroshock-induced seizures at 30 mg/kg, ip after 4 hrs; format: functional, organism-based; parameters: dose 30 mg/kg
Summary of the method: as §4

Rattus norvegicus [25] = experiment: Neurotoxicity in Sprague-Dawley rat assessed as minimal motor impairment at 30 mg/kg, po after 0.5 hrs by rotorod test; details: in vivo
Mus musculus [26] = experiment: Neurotoxicity in albino mouse assessed as minimal motor impairment at 100 mg/kg, ip after 0.5 hrs by rotorod test; format: toxicity, organism-based; parameters: dose 100 mg/kg, route intraperitoneal; details: in vivo
Summary of the method: as §1

Mus musculus [27] = experiment: Anticonvulsant activity in albino mouse assessed as protection against subcutaneous pentetrazole-induced seizures at 100 mg/kg, ip after 4 hrs; format: functional, organism-based; parameters: dose 100 mg/kg
Summary of the method: as §2

Rattus norvegicus [28] = experiment: Anticonvulsant activity in Sprague-Dawley rat assessed as protection against maximal electroshock-induced seizures at 30 mg/kg, po after 2 hrs; format: functional, organism-based; parameters: dose 30 mg/kg
Summary of the method: as §5

Rattus norvegicus [29] = experiment: Anticonvulsant activity in Sprague-Dawley rat assessed as protection against maximal electroshock-induced seizures at 30 mg/kg, po after 0.25 hrs; format: functional, organism-based; parameters: dose 30 mg/kg
Summary of the method: as §5

Mus musculus [30] = experiment: Anticonvulsant activity in ip dosed albino mouse assessed as protection against subcutaneous pentetrazole-induced seizures after 1 hr; format: functional
Mus musculus [31] = species: Mus musculus; experiment: Protective index, ratio TD50 for albino mouse to ED50 for albino mouse by maximal electroshock-induced seizure test after 1 hr; format: functional
Summary of the method: as §3

Mus musculus [32] = experiment: Anticonvulsant activity in ip dosed albino mouse assessed as protection against maximal electroshock-induced seizures after 1 hr; format: functional
Summary of the method: as §6

Rattus norvegicus [33] = experiment: Anticonvulsant activity in Sprague-Dawley rat assessed as protection against maximal electroshock-induced seizures at 30 mg/kg, po after 0.5 hrs; format: functional, organism-based; parameters: dose 30 mg/kg
Summary of the method: as §5

Mus musculus [34] = experiment: Protective index, ratio TD50 for albino mouse to ED50 for albino mouse by subcutaneous pentetrazole-induced seizure test after 1 hr; format: functional
Mus musculus [35] = experiment: Neurotoxicity in albino mouse assessed as minimal motor impairment at 300 mg/kg, ip after 4 hrs by rotorod test; format: toxicity, organism-based; parameters: dose 300 mg/kg, route intraperitoneal; details: in vivo
Summary of the method: as §1

Mus musculus [36] = experiment: Neurotoxicity in albino mouse assessed as minimal motor impairment at 100 mg/kg, ip after 0.25 hrs by rotorod test; format: toxicity, organism-based; parameters: dose 100 mg/kg, route intraperitoneal; details: in vivo
Summary of the method: as §1

Mus musculus [37] = experiment: Neurotoxicity in albino mouse assessed as minimal motor impairment at 100 mg/kg, ip after 1 hr by rotorod test; format: toxicity, organism-based; parameters: dose 100 mg/kg, route intraperitoneal; details: in vivo
Summary of the method: as §1

Mus musculus [38] = experiment: Anticonvulsant activity in albino mouse assessed as protection against maximal electroshock-induced seizures at 100 mg/kg, ip after 0.25 hrs; format: functional, organism-based; parameters: dose 100 mg/kg
Summary of the method: as §4

Mus musculus [39] = experiment: Anticonvulsant activity in albino mouse assessed as protection against maximal electroshock-induced seizures at 100 mg/kg, ip after 1 hr; format: functional, organism-based; parameters: dose 100 mg/kg
Summary of the method: as §4

| SMILES | Activity (Rattus norvegicus [1]) | Activity (Mus musculus [2]) | Activity (Mus musculus [3]) | Activity (Mus musculus [4]) | Activity (Rattus norvegicus [5]) | Activity (Mus musculus [6]) | Activity (Mus musculus [8]) | Activity (Mus musculus [9]) | Activity (Mus musculus [10]) | TD50 at 1 h [11] [mg/kg] | Activity (Mus musculus [13]) | Activity (Mus musculus [14]) | Activity (Rattus norvegicus [16]) | Activity (Mus musculus [17]) | Activity (Rattus norvegicus [18]) | Activity (Mus musculus [19]) | Activity (Mus musculus [22]) | Activity (Mus musculus [23]) | Activity (Mus musculus [24]) | Activity (Mus musculus [27]) | also measured |
| --- | --- | --- | --- | --- | --- | --- | --- | --- | --- | --- | --- | --- | --- | --- | --- | --- | --- | --- | --- | --- | --- |
| CCC(CO)NCc1ccc2oc3cc(OC)ccc3c(=O)c2c1 (racemic) | Non-toxic | Non-toxic | Non-toxic | inactive | Non-toxic | Non-toxic | inactive | Active | inactive | 213 | inactive | Active | Non-toxic | inactive | Non-toxic | inactive | Active | inactive | inactive | inactive | Ratio TD50/ED50 (Mus musculus [7]): 2.66; Activity (Rattus norvegicus [12]): inactive; ED50 (Mus musculus [15]): > 500 mg/kg; ED50 (Mus musculus [20]): 80 mg/kg; Ratio TD50/ED50 (Mus musculus [21]): <0.43; Activity (Rattus norvegicus [25]): Non-toxic; Activity (Mus musculus [26]): Non-toxic |
| CC[C@H](CO)NCc1ccc2oc3cc(OC)ccc3c(=O)c2c1 | Non-toxic | Non-toxic | Non-toxic | inactive | Non-toxic | Non-toxic | inactive | Active | inactive | 269 | inactive | Active | Non-toxic |  | Non-toxic | inactive | Active | inactive | inactive | inactive | Activity (Rattus norvegicus [28]): inactive; Activity (Rattus norvegicus [29]): inactive; ED50 (Mus musculus [30]): > 175 mg/kg; Ratio TD50/ED50 (Mus musculus [31]): 2.51; ED50 (Mus musculus [32]): 107 mg/kg; Activity (Rattus norvegicus [25]): Non-toxic; Activity (Rattus norvegicus [33]): inactive; Ratio TD50/ED50 (Mus musculus [34]): <1.54; Activity (Mus musculus [35]): Non-toxic |
| COc1ccc2c(=O)c3cccc(CN(C)C(C)CO)c3oc2c1 (racemic) |  | Non-toxic |  | inactive |  |  | inactive | Active |  |  | inactive | inactive |  | inactive |  |  | Active | inactive | inactive | inactive | Activity (Mus musculus [36]): Non-toxic; Activity (Mus musculus [37]): Non-toxic; Activity (Mus musculus [38]): inactive; Activity (Mus musculus [39]): inactive; Activity (Mus musculus [35]): Non-toxic |
